The values below come from ChEMBL document CHEMBL1155541, “Discovery of 6-chloro-2-trifluoromethyl-7-aryl-7H-imidazo[1,2-a]imidazol-3-ylmethylamines, a novel class of corticotropin-releasing factor receptor type 1 (CRF1R) antagonists” (Bioorg Med Chem Lett, 2010).

Experiment [1] deals with T1, Corticotropin-releasing factor receptor 1 (Homo sapiens) (UniProt P34998).
T1 sequence (whole entry): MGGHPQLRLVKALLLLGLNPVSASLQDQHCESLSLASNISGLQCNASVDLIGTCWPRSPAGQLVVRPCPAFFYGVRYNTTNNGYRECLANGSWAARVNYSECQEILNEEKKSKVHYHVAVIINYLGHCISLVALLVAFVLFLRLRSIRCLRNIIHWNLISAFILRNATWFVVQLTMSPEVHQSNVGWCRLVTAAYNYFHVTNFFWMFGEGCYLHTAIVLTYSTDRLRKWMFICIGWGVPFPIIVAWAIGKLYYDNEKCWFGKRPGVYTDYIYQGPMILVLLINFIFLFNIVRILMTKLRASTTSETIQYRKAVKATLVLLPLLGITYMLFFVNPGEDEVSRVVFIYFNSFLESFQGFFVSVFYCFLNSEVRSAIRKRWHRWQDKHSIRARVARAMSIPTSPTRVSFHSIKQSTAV
In words: Antagonist activity at human CRF1 receptor expressed in human IMR-32 cells assessed as inhibition of CRF-stimulated cAMP production. Format: functional, cell-based. A general note: cAMP levels reflect the balance of adenylyl cyclase and phosphodiesterase activity.

For experiment [2], the target named is T2, Corticotropin-releasing factor receptor 1 (Homo sapiens, UniProt P34998).
T2 sequence (P34998 whole entry): T1 sequence (whole entry)
In words: Displacement of [125I] Tyr-o-CRF from human […] expressed in human IMR-32 cells after 100 mins. The format is cell-based. The procedure, abridged:
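Membranes from transformed IMR-32 cells incubated with 100 pM [125I]Tyr-o-CRF and increasing test-compound concentrations, 100 min, 25 °C. Buffer: 50 mM Tris pH 7.2, 10 mM MgCl2, 0.5% BSA, 0.005% Triton X-100, aprotinin, leupeptin. Stopped with ice-cold 50 mM Tris pH 7.4, 0.2% BSA. Nonspecific binding defined with o-CRF. Values given as Ki.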
In general terms: In a radioligand displacement assay an active substance lowers the binding of a labelled ligand.

For orientation: pKi means the negative decadic logarithm of the Ki, by convention in mol/L.

Molecules are shown by their SMILES. pKi: −log10 of the molar value. Activity calls are given as the source filed them. No rule for the calls is given here.

For `Cc1cc(C)c(-n2c(Cl)cn3c(CN4CCSCC4)c(C(F)(F)F)nc23)c(C)c1`, the outcome in experiment [1] was Active. This compound also gave a pKi in experiment [2] of 6.04.
For the compound `Cc1cc(C)c(-n2c(Cl)cn3c(CN(Cc4ccc(F)cc4)CC(F)(F)F)c(C(F)(F)F)nc23)c(C)c1`, the result in experiment [1] was Active. Besides, the pKi in experiment [2] is 6.80.
On the same counts, the results for `CCN(Cc1c(C(F)(F)F)nc2n(-c3c(C)cc(C)cc3C)c(Cl)cn12)CC1CCC1` are “Active” and 7.80.
For `CCCN(CCC)Cc1c(C(F)(F)F)nc2n(-c3c(C)cc(C)cc3C)c(Cl)cn12` the same measures were “Active” and 7.16.
On the same counts, the results for `CCCN(Cc1c(C(F)(F)F)nc2n(-c3c(C)cc(C)cc3C)ccn12)CC1CC1` are “Active” and 6.33.
For the compound `Cc1cc(C)c(-n2c(Cl)cn3c(CN(CCC4CC4)CCC(F)(F)F)c(C(F)(F)F)nc23)c(C)c1`, the result in experiment [1] was Active. The negative-log Ki (pKi) in experiment [2] is 6.96.
On the same counts, the results for `CCCN(CC1CC1)C(=O)c1c(C)nc2n(-c3c(C)cc(C)cc3C)c(Cl)cn12` are “Active” and 7.21.
Consider `CCCN(Cc1c(C(F)(F)F)nc2n(-c3c(C)cc(C)cc3C)c(Cl)cn12)CC(F)(F)F`, for which, in experiment [1], the outcome was Active. This compound had a pKi in experiment [2] of 8.08.
Consider `C=C(C)CN(CC)Cc1c(C(F)(F)F)nc2n(-c3c(C)cc(C)cc3C)c(Cl)cn12`, for which the outcome in experiment [1] was Active. Besides, in experiment [2], the pKi is 7.17.
For `Cc1cc(C)c(-n2c(Cl)cn3c(CN(CCC(F)(F)F)Cc4cccc(F)c4)c(C(F)(F)F)nc23)c(C)c1` the same measures were “Active” and 7.31.
Regarding `CCCN(Cc1c(C(F)(F)F)nc2n(-c3c(C)cc(C)cc3C)c(Cl)cn12)CC1CCC1`, the result in experiment [1] was Active. Further, the pKi in experiment [2] was 8.28.
For `Cc1cc(C)c(-n2c(Cl)cn3c(CN(C)CCc4ccncc4)c(C(F)(F)F)nc23)c(C)c1` the same measures were “Active” and 5.12.
On the same counts, the results for `CCCN(Cc1ccc([N+](=O)[O-])cc1)Cc1c(C(F)(F)F)nc2n(-c3c(C)cc(C)cc3C)c(Cl)cn12` are “Active” and 6.82.
`CCCCN(C)Cc1c(C(F)(F)F)nc2n(-c3c(C)cc(C)cc3C)c(Cl)cn12`: the outcome in experiment [1] was Active. This compound also had a negative-log Ki (pKi) in experiment [2] of 6.51.
Take `Cc1cc(C)c(-n2c(Cl)cn3c(CN(C)CCc4cccnc4)c(C(F)(F)F)nc23)c(C)c1`: in experiment [1], the outcome was Active. In experiment [2], the pKi is 5.72.
As to `Cc1cc(C)c(-n2c(Cl)cn3c(CN4CCC(C)CC4)c(C(F)(F)F)nc23)c(C)c1`, the outcome in experiment [1] was Active. The pKi in experiment [2] is 5.49.
On the same counts, the results for `Cc1cc(C)c(-n2c(Cl)cn3c(CN4CCCCC4)c(C(F)(F)F)nc23)c(C)c1` are “Active” and 5.92.
On the same counts, the results for `CCCN(Cc1ccccc1)Cc1c(C(F)(F)F)nc2n(-c3c(C)cc(C)cc3C)c(Cl)cn12` are “Active” and 6.77.
